This note sets out measurements from ChEMBL document CHEMBL2040757, “New N-arylamino biquinoline derivatives: synthesis, antimicrobial, antituberculosis, and antimalarial evaluation” (Eur J Med Chem, 2012).

As a reminder, the IC50 is the midpoint of a concentration-inhibition curve. High values mean lower potency, low ones higher potency. The term MIC denotes the lowest concentration that inhibits growth of the organism. Lower therefore signals greater potency. As usually defined, the inhibition is the share of the control response that was lost under treatment.

In brackets after ≈: the same amount, converted by molar mass. Where only a bound is given, the exact number is not on record here.

In one assay the test system is Plasmodium falciparum. The experiment in a line: Antimalarial activity against trophozoite stage of chloroquine-sensitive Plasmodium falciparum 3D7 infected in human erythrocytes after 48 hrs. The assay is classed as functional, organism-based. Conditions: 3D7, 48 h. The procedure, abridged:
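Parasites were kept in continuous culture in A+ human erythrocytes in RPMI with 10% human serum. Sorbitol-synchronized trophozoites at 1–2% parasitaemia and 2.5% haematocrit were exposed to serial dilutions (maximum 1 mg/ml; 0.02% final DMSO) for 48 h at 37 °C. Growth inhibition was measured; chloroquine and quinine served as positive controls. IC50 came from duplicate experiments.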

Another assay relates to Vibrio cholerae. The experiment in a line: Antibacterial activity against Vibrio cholerae MTCC 3906 by broth microdilution method. The assay is classed as functional. For orientation: In broth dilution the organism is exposed to a series of concentrations in liquid medium.
For a further assay, the system named is Escherichia coli. The experiment in a line: Antibacterial activity against Escherichia coli MTCC 443 by broth microdilution method. The assay is classed as functional. The procedure, abridged:
(§1)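 Broth microdilution per NCCLS, with serial dilutions in Mueller Hinton broth and DMSO as diluent. Tubes were incubated overnight at 37 °C. MIC was the lowest concentration giving no visible growth, with the control organism's MIC read to verify concentrations. Tubes without growth were subcultured overnight at 37 °C to judge bacteriostatic versus bactericidal action.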

The subject of another assay is Candida albicans. The assay can be described thus: Antifungal activity against Candida albicans MTCC 227 by broth microdilution method. The assay is classed as functional.
Another assay concerns Streptococcus pneumoniae. The experiment in a line: Antibacterial activity against Streptococcus pneumoniae MTCC 1936 by broth microdilution method. The format is functional. The procedure, abridged:
as §1

The next assay relates to Aspergillus fumigatus. The assay can be described thus: Antifungal activity against Aspergillus fumigatus MTCC 3008 by broth microdilution method. The format is functional.
Another assay concerns Clostridium tetani. The experiment in a line: Antibacterial activity against Clostridium tetani MTCC 449 by broth microdilution method. The format is functional.
Assay [1] deals with Mycobacterium tuberculosis. The assay can be described thus: Growth inhibition of Mycobacterium tuberculosis H37Rv at 6.25 ug/mL after 12 to 28 days relative to control. The assay is classed as functional.
The next assay concerns Bacillus subtilis. The experiment in a line: Antibacterial activity against Bacillus subtilis MTCC 441 by broth microdilution method. The format is functional. An outline of the steps: as §1
The subject of another assay is Salmonella typhi. The assay can be described thus: Antibacterial activity against Salmonella typhi MTCC 98 by broth microdilution method. The assay is classed as functional, Salmonella enterica subsp. enterica serovar Typhi. Conditions: Salmonella enterica.

In the assay on Plasmodium falciparum, `CC1(C)CC(=O)C2=C(C1)N(Nc1ccc(F)cc1)C(N)=C(C#N)C2c1cc2cc(Cl)ccc2nc1Cl` (stereo not given) returned an IC50 of 0.154 µg/mL (≈ 0.295 µM). Further, the MIC in the assay on Vibrio cholerae was 125 µg/mL (≈ 239 µM); against Escherichia coli it was 250 µg/mL (≈ 479 µM); against Candida albicans it was 500 µg/mL (≈ 957 µM); against Streptococcus pneumoniae, 200 µg/mL (≈ 383 µM); with Aspergillus fumigatus it was more than 1000 µg/mL; in the assay on Clostridium tetani, 500 µg/mL (≈ 957 µM). Also, the MIC is 100 µg/mL (≈ 191 µM) against Bacillus subtilis and 500 µg/mL (≈ 957 µM) in the assay with Salmonella typhi. This compound also returned an inhibition at 6.25 µg/mL in [1] of 65%.

The compound `CC1(C)CC(=O)C2=C(C1)N(Nc1ccccc1)C(N)=C(C#N)C2c1cc2ccccc2nc1Cl` (stereo not given) returned an IC50 in the assay with Plasmodium falciparum of 0.015 µg/mL (≈ 0.0319 µM). Besides, the MIC in the assay on Vibrio cholerae is 250 µg/mL (≈ 532 µM); against Escherichia coli, 200 µg/mL (≈ 426 µM); in the assay with Candida albicans, 500 µg/mL (≈ 1060 µM); with Streptococcus pneumoniae, 200 µg/mL (≈ 426 µM); against Aspergillus fumigatus, more than 1000 µg/mL; in the assay with Clostridium tetani, 250 µg/mL (≈ 532 µM). In addition, the MIC with Bacillus subtilis was found to be 200 µg/mL (≈ 426 µM); in the assay on Salmonella typhi, 250 µg/mL (≈ 532 µM). Further, the inhibition at 6.25 µg/mL in assay [1] worked out at 8%.

In the assay on Plasmodium falciparum, `COc1ccc2nc(Cl)c(C3C(C#N)=C(N)N(Nc4ccc(F)cc4)C4=C3C(=O)CC(C)(C)C4)cc2c1` (stereo not given) returned an IC50 of 0.25 µg/mL (≈ 0.483 µM). The minimal inhibitory concentration (MIC) worked out at 100 µg/mL (≈ 193 µM) against Vibrio cholerae; 125 µg/mL (≈ 241 µM) in the assay with Escherichia coli; 250 µg/mL (≈ 483 µM) in the assay with Candida albicans; 200 µg/mL (≈ 386 µM) against Streptococcus pneumoniae; 500 µg/mL (≈ 965 µM) in the assay on Aspergillus fumigatus; 500 µg/mL (≈ 965 µM) in the assay on Clostridium tetani. For the same compound, the figures for the MIC against Bacillus subtilis and against Salmonella typhi were 250 µg/mL (≈ 483 µM) and 125 µg/mL (≈ 241 µM), respectively. In assay [1], this compound had an inhibition at 6.25 µg/mL of 22%.

As for `COC1=CC(=O)C[C@@H](C)[C@]12Oc1c(Cl)c(OC)cc(OC)c1C2=O` [GRISEOFULVIN], the figures for the MIC in the assay on Candida albicans and in the assay on Aspergillus fumigatus were 500 µg/mL (≈ 1420 µM) and 100 µg/mL (≈ 283 µM), respectively.

For `CC1(C)S[C@@H]2[C@H](NC(=O)[C@H](N)c3ccccc3)C(=O)N2[C@H]1C(=O)O` [AMPICILLIN], the MIC was determined as 100 µg/mL (≈ 286 µM) with Vibrio cholerae; 100 µg/mL (≈ 286 µM) against Escherichia coli; 100 µg/mL (≈ 286 µM) against Streptococcus pneumoniae; 250 µg/mL (≈ 715 µM) with Clostridium tetani; 250 µg/mL (≈ 715 µM) in the assay on Bacillus subtilis; 100 µg/mL (≈ 286 µM) with Salmonella typhi.

The compound `Cc1ccc(NN2C(N)=C(C#N)C(c3cc4cc(Cl)ccc4nc3Cl)C3=C2CC(C)(C)CC3=O)cc1` (stereo not given) returned an IC50 in the assay on Plasmodium falciparum of 0.014 µg/mL (≈ 0.027 µM). Further, the MIC against Vibrio cholerae was 250 µg/mL (≈ 482 µM); in the assay with Escherichia coli it was 250 µg/mL (≈ 482 µM); against Candida albicans, 500 µg/mL (≈ 964 µM); in the assay with Streptococcus pneumoniae it was 500 µg/mL (≈ 964 µM); with Aspergillus fumigatus, 500 µg/mL (≈ 964 µM); against Clostridium tetani, 250 µg/mL (≈ 482 µM). The figures for the MIC against Bacillus subtilis and against Salmonella typhi were 500 µg/mL (≈ 964 µM) and 250 µg/mL (≈ 482 µM), respectively. The compound also came in with an inhibition at 6.25 µg/mL in assay [1] of 72%.

In the case of `Cc1ccc2nc(Cl)c(C3C(C#N)=C(N)N(Nc4ccccc4)C4=C3C(=O)CC(C)(C)C4)cc2c1` (stereo not given), in the assay on Plasmodium falciparum, inhibition was half-maximal at 0.15 µg/mL (≈ 0.31 µM) (IC50). Also, the MIC in the assay on Vibrio cholerae was 250 µg/mL (≈ 517 µM); with Escherichia coli, 100 µg/mL (≈ 207 µM); with Candida albicans it was 500 µg/mL (≈ 1030 µM); against Streptococcus pneumoniae, 250 µg/mL (≈ 517 µM); in the assay on Aspergillus fumigatus, more than 1000 µg/mL; against Clostridium tetani, 500 µg/mL (≈ 1030 µM). The MIC in the assay with Bacillus subtilis turned out to be 500 µg/mL (≈ 1030 µM); against Salmonella typhi it was 200 µg/mL (≈ 413 µM). Moreover, at 6.25 µg/mL the inhibition in assay [1] was 12%.

Take `COc1ccc(NN2C(N)=C(C#N)C(c3cc4cc(OC)ccc4nc3Cl)C3=C2CC(C)(C)CC3=O)cc1` (stereo not given): the IC50 in the assay on Plasmodium falciparum stood at 0.019 µg/mL (≈ 0.0358 µM). Moreover, the MIC in the assay on Vibrio cholerae came to 62.5 µg/mL (≈ 118 µM); in the assay with Escherichia coli, 100 µg/mL (≈ 189 µM); in the assay with Candida albicans it was 500 µg/mL (≈ 943 µM); in the assay with Streptococcus pneumoniae, 25 µg/mL (≈ 47.2 µM); in the assay with Aspergillus fumigatus, 500 µg/mL (≈ 943 µM); in the assay on Clostridium tetani, 200 µg/mL (≈ 377 µM). The values for the MIC with Bacillus subtilis and in the assay on Salmonella typhi were 200 µg/mL (≈ 377 µM) and 50 µg/mL (≈ 94.3 µM), respectively. The compound further yielded an inhibition at 6.25 µg/mL in [1] of 7%.

`CC1(C)CC(=O)C2=C(C1)N(Nc1ccc(Br)cc1)C(N)=C(C#N)C2c1cc2cc(Cl)ccc2nc1Cl` (stereo not given) gave an IC50 in the assay on Plasmodium falciparum of 0.08 µg/mL (≈ 0.137 µM). Moreover, the MIC in the assay on Vibrio cholerae was 250 µg/mL (≈ 429 µM); with Escherichia coli it was 100 µg/mL (≈ 171 µM); in the assay on Candida albicans, 1000 µg/mL (≈ 1710 µM); against Streptococcus pneumoniae, 200 µg/mL (≈ 343 µM); in the assay with Aspergillus fumigatus it was 500 µg/mL (≈ 857 µM); with Clostridium tetani it was 250 µg/mL (≈ 429 µM). Moreover, the MIC in the assay on Bacillus subtilis and in the assay on Salmonella typhi was 250 µg/mL (≈ 429 µM) each time. In assay [1], this compound had an inhibition at 6.25 µg/mL of 85%.

`O=C(O)c1cn(C2CC2)c2cc(N3CCNCC3)c(F)cc2c1=O` [CIPROFLOXACIN]: the MIC came out at 25 µg/mL (≈ 75.4 µM) in the assay with Vibrio cholerae, 25 µg/mL (≈ 75.4 µM) in the assay on Escherichia coli, 50 µg/mL (≈ 151 µM) against Streptococcus pneumoniae and 25 µg/mL (≈ 75.4 µM) against Salmonella typhi.

Regarding NYSTATIN, the MIC against Candida albicans and in the assay with Aspergillus fumigatus was 100 µg/mL each time.

In assay [1], `CO[C@H]1/C=C/O[C@@]2(C)Oc3c(C)c(O)c4c(O)c(c(/C=N/N5CCN(C)CC5)c(O)c4c3C2=O)NC(=O)/C(C)=C\C=C\[C@H](C)[C@H](O)[C@@H](C)[C@@H](O)[C@@H](C)[C@H](OC(C)=O)[C@@H]1C` [RIFAMPIN] yielded an inhibition at 6.25 µg/mL of 98%.
